Screening data (PubChem)
Rows were chosen to be rich in hits. Some 1.6% of all compounds tested hit in one or more screens of this group.
Neddylation inh: cullin neddylation inhibition; P61081+Q13564; calls only at 25 µM; TR-FRET cullin neddylation, biochemical; 360,000 compounds, 0.58% hits; in the data active = inhibition above about 36%
proKLK7 act: proKLK7 (human) activation, primary screen; activation, % at 7 µM; purified proKLK7, EDANS-DABCYL substrate fluorescence; 100% is mature enzyme control, 0% vehicle; 370,000 compounds, 0.9% hits;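 active = activation above the mean of all tested compounds plus 3 SD, computed per campaign excluding outliers beyond control limits, cut at about 13% in these data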
Target sequence (P49862 whole entry, looked up): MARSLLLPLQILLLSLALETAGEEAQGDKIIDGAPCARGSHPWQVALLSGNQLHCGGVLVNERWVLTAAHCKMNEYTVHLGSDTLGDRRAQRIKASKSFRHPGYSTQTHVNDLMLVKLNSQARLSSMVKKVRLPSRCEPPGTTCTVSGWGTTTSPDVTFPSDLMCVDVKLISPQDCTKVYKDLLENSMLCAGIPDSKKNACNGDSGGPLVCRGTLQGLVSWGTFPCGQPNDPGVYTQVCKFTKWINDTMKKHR
procasp7 counter: activates human procaspase-7, counter-screen for procaspase-3 activators; AID 463210; recombinant procaspase-7, Ac-DEVD-pNA absorbance 405 nm; D23A/D198A/D206A triple mutant, cannot self-cleave; scale: DMSO 0, 5 µM enzyme 100; 330,000 compounds, 0.093% hits; activation, % at 8.5 µM;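 active = percent activation above the screen-wide mean plus 3 SD, cut at about 25% in these data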
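Test system: Procaspase-7 triple mutant (PC-7 D3A). Also added: Ac-DEVD-pNA substrate, 400 µM as added. Schedule: 1 h enzyme–compound preincubation and 2 h substrate reaction, both 25 °C. Signal: p-Nitroaniline absorbance at 405 nm, read at 0 and 120 min. Control set: low DMSO alone, high DMSO plus 5 µM PC-7.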
proCasp3 act: activates human procaspase-3; P42574; activation, % at 8.5 µM; 330,000 compounds, 0.11% hits; recombinant procaspase-3 D3A, Ac-DEVD-pNA absorbance 405 nm;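 active = activation above the mean of all tested compounds plus 3 SD, cut at about 21% in these data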
Target sequence (P42574 whole entry D9A/D28A/D175A): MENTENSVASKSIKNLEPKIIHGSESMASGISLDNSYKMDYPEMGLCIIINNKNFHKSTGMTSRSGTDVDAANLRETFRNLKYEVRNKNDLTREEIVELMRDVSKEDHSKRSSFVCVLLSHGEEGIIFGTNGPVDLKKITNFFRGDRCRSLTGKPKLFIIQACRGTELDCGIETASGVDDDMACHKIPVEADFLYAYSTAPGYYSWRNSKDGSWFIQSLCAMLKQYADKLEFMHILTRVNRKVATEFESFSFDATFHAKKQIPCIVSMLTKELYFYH
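assay system = Procaspase-3 D3A mutant | signal = absorbance at 405 nm, 0 and 120 min | times = 1 h preincubation plus 2 h reaction at 25 °C | repeats = single replicate | read-out = % activation between DMSO and enzyme-spiked controls | medium = Zinc-free HEPES saline buffer with Triton X-100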
KLK7 act conf: proKLK7 activation, confirmation | AID 686949 | 3,200 compounds, 68% hits | shares compounds with proKLK7 act | activation, % at 7 µM | purified proKLK7, EDANS-DABCYL substrate fluorescence; scaled: vehicle 0, mature enzyme 100;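 active = activation, as change over the incubation, above the mean of all tested compounds plus 3 SD, cut at about 13% in these data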
EDANS interfere: optically interferes with EDANS-DABCYL signal, flagging KLK7 hits | activation, % at 7 µM | shares compounds with proKLK7 act | 3,200 compounds, 80% hits | EDANS-DABCYL substrate fluorescence interference, no enzyme, 4 h; solvent 0%, active enzyme control 100%;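 active = activation above the all-compound mean plus 3 SD, ignoring values outside control-based bounds, cut at about 4.8% in these data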;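 also: value is the 4 h activation minus the activation read at time zero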
Hits are given with their value; - = inactive; . = no result given; ! = repeats disagree.

SMILES | Neddylation inh | proKLK7 act | procasp7 counter | proCasp3 act | KLK7 act conf | EDANS interfere
COc1ccc(-c2csc(=Nc3c(C)n(C)n(-c4ccccc4)c3=O)n2C(C)(C)C)cc1 | - | - | - | - | . | .
O=S(=O)(Nc1cccc(-c2cn3cccnc3n2)c1)c1ccc(Cl)cc1 | . | 27.8 | - | - | - | 6.4
O=C(Nc1nc2c(s1)CCc1ccccc1-2)c1cccs1 | - | 14 | - | - | - | 15
Cc1nc2nc(-c3ccccc3)cn2nc1C | . | 64.0 | - | - | 69.8 | 72.3
COCCn1c(N)c(C#N)c2nc3ccccc3nc21 | . | 62 | - | - | 60 | 72
O=C(NCc1cccnc1)C1CCN(S(=O)(=O)c2cc([N+](=O)[O-])ccc2Cl)CC1 | - | - | - | - | . | .
CCc1nc2ccc(C(=O)Nc3cc(-c4ccccc4)ccc3OC)cn2c1N(C)Cc1nccs1 | - | - | . | . | . | .
COc1ccccc1N1C(=O)S/C(=C\c2cc(C)n(C)c2C)C1=O | - | 24 | - | - | 32 | 80
CC(=O)N1CCc2cc(S(=O)(=O)NC3CCN(C(=O)OCc4ccccc4)CC3)ccc21 | . | - | . | . | . | .
COC(=O)c1ccc2c(C)c(C3(O)CCCCC3)[nH]c2c1 | . | 38 | - | - | - | -
O=S(=O)(Nc1cccc2cccnc12)c1ccccc1 | . | - | - | - | . | .
O=c1cccc2n1Cc1cc3ccccc3nc1-2 | - | 47 | - | - | 60 | 69
O=C(COC(=O)c1ccccc1NCCO)NCCc1ccccc1 | . | 19 | - | - | 16 | 22
CCOc1c2ccc(C(=O)NCc3ccc(OC)cc3)cc2nn1CCOC | . | 13 | - | - | - | -
O=C(O)CCCC(=O)N1CCN(c2nc(-c3ccccc3)c3ccccc3n2)CC1 | . | 16 | - | - | - | 8.0
CCC1Cc2c(nc(N)c3c(N)nc(N4CCOCC4)c(C#N)c23)O1 (stereo not given) | . | 19 | - | - | - | -
COc1ccccc1-c1cc(-c2ccccc2)nc(=O)[nH]1 | . | 18 | - | - | - | 14
CCN1c2ccccc2-c2nc3ccccc3n2C1c1ccco1 (stereo not given) | . | 27 | - | - | - | -
COc1cc(C=Nn2c(-c3ccc(F)cc3)n[nH]c2=S)ccc1OCc1ccccc1 | . | - | . | . | . | .
Cn1ncc2c(Nc3ccc(Cl)cc3)ncnc21 | - | - | - | - | . | .
COC(=O)c1cc(NCc2ccc3c(c2)OCO3)ccc1N1CCOCC1 | - | - | - | - | . | .
CC1CC(OC(=O)CN2CCCCC2)CC(C)(C)C1 (stereo not given) | . | . | - | - | . | .
COc1ccccc1N(C(=O)c1snc(C(N)=O)c1N)C(C(=O)NCc1ccccc1)c1ccc(O)cc1 (stereo not given) | . | - | . | . | . | .
CN(C)CCCNC(=O)C[C@H]1C[C@H](C(=O)N2CCOCC2)[C@@]2(C)c3[nH]c4cc(-c5ccco5)ccc4c3CCN2C1=O | . | 53.7 | - | - | 55.5 | 56.6
CC(C)n1nc(C(=O)Oc2ccc(Cl)cc2)c2ccccc2c1=O | - | - | - | - | . | .
SMILES | Neddylation inh | proKLK7 act | procasp7 counter | proCasp3 act | KLK7 act conf | EDANS interfere
CCOc1ccc(S(=O)(=O)Nc2nc3ccccc3nc2Nc2ccc(N3CCOCC3)cc2)cc1 | - | - | - | - | . | .
COc1ccc(CNS(=O)(=O)CC2NCc3cc(OC)ccc32)cc1 (stereo not given) | . | - | . | . | . | .
Cc1ccccc1-c1cc2nc(Oc3ccc4c(c3)OCO4)n(C)c(=O)c2s1 | - | - | . | . | . | .
CN1CCN(C(=O)c2ccc(-c3cnc4cccnn34)cc2)CC1 | . | 67.5 | . | . | 69.4 | 70.3
O=C1c2ccccc2NC2(CCCC2)N1NS(=O)(=O)c1ccccc1 | . | 36.8 | - | - | 31.0 | 28.0
COc1ccc(N2CCc3c(C)nc4c(OC)cccc4c32)cc1 | - | - | - | - | . | .
O=C(COC(=O)CCCNC(=O)c1ccc(Cl)cc1)NC1CC1 | - | 14 | - | - | - | -
NC(=NCCc1c[nH]c2ccccc12)NC(=O)c1ccc(F)cc1 | - | - | - | - | . | .
CCCCNC(=O)c1[nH]c(=O)cnc1-c1ccccc1 | - | - | . | . | . | .
Cn1cc(/C=C/c2cc[n+](C)cc2)c2cc(F)ccc21 | - | . | - | - | . | .
Cn1ccc2c(-c3cccc(C=O)c3)cc3c(c21)C1CCC3O1 (stereo not given) | - | 17.4 | . | . | 15.3 | 13.8
CCOC(=O)CSc1nc2c(sc(=S)n2-c2ccccc2OC)c(=O)n1Cc1ccco1 | - | - | - | - | . | .
COc1ccc(C(O)c2ncc(-c3ccccc3)[nH]2)c(OC)c1 (stereo not given) | - | - | . | . | . | .
CC(=O)N1CCC2(CC1)CC(=O)c1cc(OCC(=O)NCc3ccc(C)cc3)ccc1O2 | . | 35 | - | - | 26 | 46
N#CC1=C(N)Oc2cc(N)ccc2C1c1ccc(Cl)cc1 (stereo not given) | - | - | - | - | . | .
CCOc1ccc(-n2c(SCC(=O)c3ccc4ccccc4c3)nnc2-c2cccc(Cl)c2)cc1 | . | - | . | . | . | .
CCOC(=S)SCC(=O)N1CCc2cc(OC)c(OC)cc2C1C1C(=O)CC(C)(C)CC1=O (stereo not given) | - | 26 | - | - | - | -
CCOC(=O)N1CCC(N2CCCC(C(=O)c3ccc4cc(OC)ccc4c3)C2)CC1 (stereo not given) | . | 68.9 | - | - | - | -
CCc1cc(CNC(=O)C2CCC(=O)N(Cc3ccccc3F)C2)on1 (stereo not given) | - | - | . | . | . | .
CS(=O)(=O)NN1C(=O)c2ccccc2NC12CCCC2 | . | 71.9 | - | - | 37.8 | 51.2
COc1ccc(C2CC(c3cccs3)=Nc3ccccc3S2)cc1 (stereo not given) | - | 40 | - | - | - | -
CCN(CC)CCN1C2=C(C(=O)CC(C)(C)C2)C(c2cccc(F)c2)C2=C1CC(C)(C)CC2=O | . | 16 | - | - | - | -
CCNc1cc2n(c(=O)n1)CCc1cc(OC)c(OC)cc1-2 | . | - | - | - | . | .
CC(=O)Nc1ccc(/C=N/Nc2nc3ccccc3[nH]2)cc1 | - | - | - | - | . | .
COc1ccc(CC(=O)NCCS(=O)(=O)N2CCN(c3ccccc3OC)CC2)cc1 | - | - | - | - | . | .
O=C(O)c1cc2cccc(S(=O)(=O)N3CCOCC3)c2cc1O | . | 14 | - | - | 70 | 72
COc1ccc2c(c1OC)C(=O)OC2CC(=O)c1ccc(O)cc1 (stereo not given) | - | 20 | - | - | - | 6.3
COc1ccc(Oc2coc3c(CN4CCOCC4)c(O)ccc3c2=O)cc1 | . | 29 | - | - | - | 15
O=C(Nc1nccs1)c1cc(N2CCOCC2)nc2ccccc12 | - | 18.2 | - | - | 14.3 | 12.4
